# Assay results collected from several papers.
# Lines come from different studies, so protocols differ.
# Target: Interleukin-1 receptor-associated kinase 1 (IRAK1, Homo sapiens, UniProt P51617)
SMILES,observed,method,tested at,remaining binding [%]
CNC(=O)[C@@H]1CC[C@@H](n2c(-c3ccc4cnccc4c3)nc3ccc(C(=O)NCc4cccc(C(N)=O)c4)cc32)C1,binding,competition with immobilised ligand,1 µM,100
O=S(=O)(NC1CCC(c2cc(F)ccc2F)(S(=O)(=O)c2ccc(Cl)cc2)CC1)C(F)(F)F (stereo not drawn),cell-free assay,competition with immobilised ligand,1 µM,93
COc1cnc(Nc2cccc(S(N)(=O)=O)c2)nc1N1CCN(c2ccccc2)CC1,binding,competition with immobilised ligand,1 µM,68
c1cncc(-c2cccc(Nc3nccc(NC4CCCCC4)n3)c2)c1,binding,competition with immobilised ligand,10 µM,9.9
O=C(NCC1CCOCC1)c1n[nH]cc1NC(=O)c1c(F)cccc1F,binding,competition with immobilised ligand,1 µM,98
O=C(c1ccc(Nc2nccc(-c3cc4ccccc4s3)n2)cc1)N1CCC(N2CCCC2)CC1,binding,competition with immobilised ligand,1 µM,3.2
C[C@@H]1CCN(c2nccc(-c3cnn4ncccc34)n2)C1,binding,,1 µM,98
Cc1nccc(COC(=O)N2C[C@@H]3[C@@H](CNC(=O)c4ccc5[nH]nnc5c4)[C@@H]3C2)n1,cell-free assay,competition with immobilised ligand,1 µM,81
COc1ncc2cc3ccccc3nc2c1C#N,cell-free assay,competition with immobilised ligand,5 µM,92
CN(C)c1ncc(F)c(-c2cnn3ncccc23)n1,binding,,1 µM,66
CCS(=O)(=O)c1cc2cc(C[C@](O)(CC(C)(C)c3ccc(F)cc3C(N)=O)C(F)(F)F)[nH]c2cn1,cell-free assay,competition with immobilised ligand,1 µM,99
C[C@@H](c1ccc(-n2cnc3c(N)ncnc32)cc1)N1CCc2nn(C)c(Cc3ccccc3)c2C1=O,binding,competition with immobilised ligand,0.1 µM,69
CCC(=O)N[C@@H]1CC[C@H](C(=O)N(C)c2ccc(-c3nc4ccccc4o3)cc2)C1,cell-free assay,competition with immobilised ligand,1 µM,100
CN(c1nccc(-c2cnn3ncccc23)n1)C1CC1,binding,,1 µM,100
CCCOc1ccc([C@H]2[C@H](C(=O)O)[C@@H](c3ccc4c(c3)OCO4)CN2CC(=O)Nc2c(CC)cccc2CC)cc1,cell-free assay,competition with immobilised ligand,1 µM,67
N[C@@H]1CCN(c2nccc(-c3cnn4ncccc34)n2)C1,binding,,1 µM,100
O=C(c1ccc(Nc2ncc(Cl)c(-c3cc4ccccc4s3)n2)cc1)N1CCC(N2CCCC2)CC1,binding,competition with immobilised ligand,1 µM,0
c1cnn2ncc(-c3ccnc(N4CCC45COC5)n3)c2c1,binding,,1 µM,76
Cc1c(NC(=O)c2cc(C(N)=O)nc3cc(F)ccc23)c(C(F)(F)F)nn1Cc1ccc(C#N)cc1,cell-free assay,competition with immobilised ligand,1 µM,70
CN(C)c1nccc(-c2cnc3ncccn23)n1,binding,,1 µM,65
O=C(NCCCN1CCOCC1)c1ccc(Nc2nccc(-c3cc4ccccc4s3)n2)cc1,binding,competition with immobilised ligand,1 µM,3.3
